Source: ChEMBL document CHEMBL3808298, “The combination of quinazoline and chalcone moieties leads to novel potent heterodimeric modulators of breast cancer resistance protein (BCRP/ABCG2)” (Eur J Med Chem, 2016)
Values belong to the compound of their own block, whether it stands above or below them. Active and inactive are the calls of the source. No cut-off for these calls is given here.

Assays:
ABCG2 = experiment: Therapeutic ratio of GI50 for MDCK2 cells expressing human C-terminal GFP-tagged ABCG2 to IC50 for human C-terminal GFP-tagged ABCG2 expressed in MDCK2 cells; format: ADME, cell-based; conditions: dog, read-out: TI
Summary of the method: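 Ratio of GI50 from a 72 h MTT assay in MDCK II BCRP cells to IC50 from the pheophorbide A assay in the same cells.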

[1] = target: T1, Broad substrate specificity ATP-binding cassette transporter ABCG2 (Homo sapiens, UniProt Q9UNQ0); experiment: Inhibition of vanadate-sensitive ATPase activity of recombinant human ABCG2 expressed in baculovirus infected Sf9 cell membrane assessed as decrease in inorganic phosphate production at >1 uM after 20 mins by colorimetry; conditions: sf9, 20 min
T1 sequence (Q9UNQ0 whole entry): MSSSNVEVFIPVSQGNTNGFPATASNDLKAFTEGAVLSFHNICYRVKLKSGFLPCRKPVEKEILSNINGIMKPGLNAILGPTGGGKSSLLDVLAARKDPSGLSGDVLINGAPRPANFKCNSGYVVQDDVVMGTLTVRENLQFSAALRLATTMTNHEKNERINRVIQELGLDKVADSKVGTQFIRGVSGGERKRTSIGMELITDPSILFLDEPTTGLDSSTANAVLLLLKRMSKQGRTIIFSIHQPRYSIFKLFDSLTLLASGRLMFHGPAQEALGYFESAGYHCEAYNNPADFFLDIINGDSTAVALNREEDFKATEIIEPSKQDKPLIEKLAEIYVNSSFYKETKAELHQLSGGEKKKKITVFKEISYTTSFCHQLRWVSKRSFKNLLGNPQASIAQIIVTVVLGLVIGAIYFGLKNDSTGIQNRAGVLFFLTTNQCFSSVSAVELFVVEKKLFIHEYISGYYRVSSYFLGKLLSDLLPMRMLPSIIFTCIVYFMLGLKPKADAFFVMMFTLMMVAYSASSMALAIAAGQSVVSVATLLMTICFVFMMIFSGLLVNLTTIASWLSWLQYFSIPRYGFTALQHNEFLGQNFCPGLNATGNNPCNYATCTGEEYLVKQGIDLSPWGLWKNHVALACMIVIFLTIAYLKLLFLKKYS
Summary of the method: (§1)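 Sf9 membranes from cells infected with baculovirus carrying human wild-type ABCG2, cholesterol-loaded; protein by BCA. Buffer: 40 mM MOPS-Tris pH 7.0, 50 mM KCl, 2 mM DTT, 500 µM EGTA-Tris, 5 mM azide, 1 mM ouabain, 10 µg protein. Reaction started with 3.3 mM MgATP, 20 min at 37 °C. Basal activity with 1 mM orthovanadate; 1 µM quercetin and 1 µM Ko143 as references. Pi by molybdate/ascorbate at 880 nm against K2HPO4 standard; triplicates.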

[2] = target: T1, Broad substrate specificity ATP-binding cassette transporter ABCG2; experiment: Induction of vanadate-sensitive ATPase activity of recombinant human ABCG2 expressed in baculovirus infected Sf9 cell membrane assessed as increase in inorganic phosphate production up to 1 uM after 20 mins by colorimetry; conditions: sf9, 20 min; summary of the method: as §1
[3] = target: T1, Broad substrate specificity ATP-binding cassette transporter ABCG2; experiment: Inhibition of human C-terminal GFP-tagged ABCG2 expressed in MDCK2 cells using pheophorbide A as substrate preincubated for 20 mins followed by substrate addition measured after 120 mins by flow cytometry; format: cell-based, MDCK-II
Summary of the method: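 MDCK II BCRP cells, about 45,000/well in KHB, preincubated with compound for 20 min at 37 °C, 5% CO2. Pheophorbide A added (5 µM solution), then 120 min to steady state. Flow cytometry: excitation 488 nm, emission >670 nm (FL3); GFP in FL1. IC50 from 4-parameter logistic fit; duplicates.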

[4] = Cytotoxicity against MDCK2 cells assessed as reduction in cell viability after 72 hrs by MTT assay; format: cell-based, Canis lupus familiaris, MDCK-II; conditions: dog
Summary of the method: (§2)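 Seeding 3 x 10³ cells/well, 6 h attachment at 37 °C, 5% CO2, then compound for 72 h. Controls: 10% DMSO (positive), medium (negative). MTT 5 mg/ml stock for 1 h; formazan in DMSO; A570, background 690 nm. Normalized to control; GI50 from variable-slope sigmoidal fit.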

[5] = target: T1, Broad substrate specificity ATP-binding cassette transporter ABCG2; experiment: Non-competitive inhibition of human C-terminal GFP-tagged ABCG2 expressed in MDCK2 cells using pheophorbide A as substrate preincubated for 20 mins followed by substrate addition measured after 120 mins by Lineweaver-Burk plot analysis; format: cell-based; conditions: mdck-ii, 2 h
Summary of the method: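 Pheophorbide A accumulation in MDCK II BCRP cells with substrate at 0.2, 0.4, 0.5, 1.0, 1.5 and 2.0 μM. Inhibitor at 0, 0.031, 0.1, 0.18, 0.31 and 0.56 μM. Transport velocities analyzed by Lineweaver-Burk linearization; inhibition type assigned from changes in KM and Vmax.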

[6] = target: T1, Broad substrate specificity ATP-binding cassette transporter ABCG2; experiment: Inhibition of human C-terminal GFP-tagged ABCG2 expressed in MDCK2 cells assessed as SN-38-induced cytotoxicity by measuring cell viability at 0.01 to 0.1 uM after 72 hrs by MTT assay; format: cell-based; conditions: mdck-ii
Summary of the method: (§3)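 SN-38 dose-response curves in MDCK II BCRP cells (canine kidney line stably transfected with human ABCG2 C-terminally fused to GFP) and parental MDCK II wild-type cells. Modulator was present at a final 0.01 or 0.1 µM. Cells were seeded at 3 x 10³ per well, attached 6 h, then exposed 72 h. MTT was read at 570 nm minus 690 nm. Data were normalized and fitted with variable-slope sigmoidal regression.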

[7] = target: Multidrug resistance-associated protein 1 (Homo sapiens, UniProt P33527); experiment: Inhibition of ABCC1 in human H69AR cells at 10 uM incubated for 30 mins measured up to 3600 secs with time intervals of 60 secs by calcein accumulation assay; format: cell-based
Chain of Multidrug resistance-associated protein 1 (P33527 whole entry): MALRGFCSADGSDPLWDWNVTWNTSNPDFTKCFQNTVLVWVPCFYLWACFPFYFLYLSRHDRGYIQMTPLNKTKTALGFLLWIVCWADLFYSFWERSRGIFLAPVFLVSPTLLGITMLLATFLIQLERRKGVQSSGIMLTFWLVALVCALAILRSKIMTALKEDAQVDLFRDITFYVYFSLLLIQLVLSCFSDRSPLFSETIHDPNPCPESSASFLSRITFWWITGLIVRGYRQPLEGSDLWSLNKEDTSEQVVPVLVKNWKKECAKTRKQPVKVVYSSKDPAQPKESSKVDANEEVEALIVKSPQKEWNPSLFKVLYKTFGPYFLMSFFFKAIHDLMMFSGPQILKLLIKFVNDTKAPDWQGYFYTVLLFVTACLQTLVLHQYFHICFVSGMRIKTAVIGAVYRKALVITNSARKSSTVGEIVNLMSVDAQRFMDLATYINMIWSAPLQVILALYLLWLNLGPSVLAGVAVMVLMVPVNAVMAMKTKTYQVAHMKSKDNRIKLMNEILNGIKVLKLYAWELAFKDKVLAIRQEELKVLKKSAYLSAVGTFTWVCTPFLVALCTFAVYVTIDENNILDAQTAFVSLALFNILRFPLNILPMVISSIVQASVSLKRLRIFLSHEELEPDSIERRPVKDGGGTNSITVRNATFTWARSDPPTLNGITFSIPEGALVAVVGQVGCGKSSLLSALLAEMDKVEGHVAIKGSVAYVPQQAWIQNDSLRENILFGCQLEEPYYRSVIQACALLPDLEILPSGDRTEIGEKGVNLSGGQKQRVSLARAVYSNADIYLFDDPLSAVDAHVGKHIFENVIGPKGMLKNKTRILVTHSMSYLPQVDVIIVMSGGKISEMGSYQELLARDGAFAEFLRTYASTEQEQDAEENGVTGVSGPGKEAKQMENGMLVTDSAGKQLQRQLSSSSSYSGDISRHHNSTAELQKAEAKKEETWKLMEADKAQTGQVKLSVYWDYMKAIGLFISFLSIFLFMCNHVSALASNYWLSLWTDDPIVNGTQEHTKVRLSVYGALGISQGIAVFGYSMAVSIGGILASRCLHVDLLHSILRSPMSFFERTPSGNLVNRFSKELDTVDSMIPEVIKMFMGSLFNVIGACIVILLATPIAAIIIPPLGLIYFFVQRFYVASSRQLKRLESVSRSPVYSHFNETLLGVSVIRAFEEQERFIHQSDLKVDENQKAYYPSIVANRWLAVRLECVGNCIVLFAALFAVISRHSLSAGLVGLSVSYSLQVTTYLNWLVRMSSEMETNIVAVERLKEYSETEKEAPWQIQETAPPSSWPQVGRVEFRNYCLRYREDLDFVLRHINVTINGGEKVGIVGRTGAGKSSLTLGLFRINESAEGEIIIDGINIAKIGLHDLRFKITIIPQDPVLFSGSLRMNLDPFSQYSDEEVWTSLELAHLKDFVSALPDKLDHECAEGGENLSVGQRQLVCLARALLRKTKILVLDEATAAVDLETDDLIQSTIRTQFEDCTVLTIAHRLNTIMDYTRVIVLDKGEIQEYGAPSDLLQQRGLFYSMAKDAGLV
Summary of the method: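 Calcein AM assay in ABCC1-overexpressing H69AR cells, about 30,000/well, 30 min preincubation with compound at 10 μM. Calcein AM (1.25 µM solution) added; fluorescence at ex 485/em 520 nm every 60 s up to 3600 s at 37 °C.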

[8] = target: T2, ATP-dependent translocase ABCB1 (Homo sapiens, UniProt P08183); experiment: Inhibition of ABCB1 in human A2780/ADR cells incubated for 30 mins measured up to 3600 secs with time intervals of 60 secs by calcein accumulation assay; format: cell-based
T2 sequence (P08183 whole entry): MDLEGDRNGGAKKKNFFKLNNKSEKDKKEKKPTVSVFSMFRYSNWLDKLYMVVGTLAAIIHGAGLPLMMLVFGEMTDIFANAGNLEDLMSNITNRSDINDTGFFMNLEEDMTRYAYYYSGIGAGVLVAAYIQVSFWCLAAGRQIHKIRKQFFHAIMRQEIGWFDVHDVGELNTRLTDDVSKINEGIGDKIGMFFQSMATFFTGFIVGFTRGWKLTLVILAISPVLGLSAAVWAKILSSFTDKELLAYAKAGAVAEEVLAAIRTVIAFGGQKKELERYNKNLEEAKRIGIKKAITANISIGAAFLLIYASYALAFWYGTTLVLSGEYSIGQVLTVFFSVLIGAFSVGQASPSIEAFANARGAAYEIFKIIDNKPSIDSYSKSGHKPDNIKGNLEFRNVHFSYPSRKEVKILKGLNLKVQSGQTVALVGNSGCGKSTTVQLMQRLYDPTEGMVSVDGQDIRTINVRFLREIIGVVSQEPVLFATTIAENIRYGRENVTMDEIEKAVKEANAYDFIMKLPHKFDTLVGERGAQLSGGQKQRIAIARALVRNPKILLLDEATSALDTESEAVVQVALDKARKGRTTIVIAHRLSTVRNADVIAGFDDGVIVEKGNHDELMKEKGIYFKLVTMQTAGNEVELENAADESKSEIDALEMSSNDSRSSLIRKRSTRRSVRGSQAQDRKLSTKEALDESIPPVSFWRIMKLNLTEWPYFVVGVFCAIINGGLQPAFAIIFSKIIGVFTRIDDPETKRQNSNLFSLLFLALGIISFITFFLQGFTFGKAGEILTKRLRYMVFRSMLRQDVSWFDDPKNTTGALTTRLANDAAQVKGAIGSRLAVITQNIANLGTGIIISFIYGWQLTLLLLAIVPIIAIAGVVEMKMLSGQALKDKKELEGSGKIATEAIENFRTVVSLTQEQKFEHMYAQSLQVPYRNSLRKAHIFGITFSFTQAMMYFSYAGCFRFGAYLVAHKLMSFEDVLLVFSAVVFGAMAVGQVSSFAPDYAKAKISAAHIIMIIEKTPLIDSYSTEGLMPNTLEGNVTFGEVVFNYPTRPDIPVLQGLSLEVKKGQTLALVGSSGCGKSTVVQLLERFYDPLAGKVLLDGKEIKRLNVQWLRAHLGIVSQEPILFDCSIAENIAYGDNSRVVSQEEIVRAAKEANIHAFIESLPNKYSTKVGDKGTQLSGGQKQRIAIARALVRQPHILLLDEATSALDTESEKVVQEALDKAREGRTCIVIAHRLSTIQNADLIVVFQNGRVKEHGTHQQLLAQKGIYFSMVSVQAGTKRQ

[9] = Cytotoxicity against MDCK2 cells expressing human C-terminal GFP-tagged ABCG2 assessed as reduction in cell viability after 72 hrs by MTT assay; format: ADME, cell-based, Canis lupus familiaris, MDCK-II; conditions: dog; summary of the method: as §2
MDCK-II = experiment: Potentiation of SN-38-induced cytotoxicity in MDCK2 cells assessed as decrease in cell viability at 0.01 to 0.1 uM after 72 hrs by MTT assay; format: functional, cell-based; conditions: Canis lupus familiaris; summary of the method: as §3
[10] = target: T1, Broad substrate specificity ATP-binding cassette transporter ABCG2; experiment: Inhibition of ABCG2 (unknown origin)
[11] = target: T2, ATP-dependent translocase ABCB1; experiment: Inhibition of ABCB1 mediated efflux in human MCF7/DX1 cells assessed as intracellular rhodamine-123 accumulation after 30 to 40 mins by flow cytometry; format: cell-based

inhibition (INH) [1]: Active
Activity [2]: Active
IC50 [3]: 0.19 µM
inhibition (INH) [5]: Active
inhibition (INH) [7]: Not Active
IC50 [8]: 14.9 µM
SMILES: COc1ccc(/C=C/C(=O)c2ccc(Nc3nc(-c4ccc(OC)c(OC)c4)nc4ccccc34)cc2)cc1OC
selectivity ratio (ABCG2): 489
GI50 at 72 h [4]: 132 µM
inhibition (INH) [6]: Active
GI50 at 72 h [9]: 92.9 µM
Activity (MDCK-II): Active

IC50 [10]: 5.12 µM
SMILES: COc1ccc(/C=C/C(=O)c2ccc(OC)c(OC)c2)cc1OC

IC50 [11]: 0.8 µM
SMILES: COc1ccc2c3c1O[C@H]1C[C@@H](OC(=O)CCCCCCCCC(=O)O[C@H]4C=C[C@@]56CN(C)CCc7ccc(OC)c(c75)O[C@H]6C4)C=C[C@@]31CN(C)CC2
